Calls of active or inactive are those of the source. The calls are words filed in the database; no cut-off is given here.

One may read the inhibition as the drop in the measured response relative to a control, in per cent. Lower therefore signals a weak effect. Broadly, the IC50 is the concentration needed to halve the response being measured. As a reminder, the GI50 is the concentration that inhibits growth by half. Higher therefore signals less potent growth inhibition.

In data set [1] the target is T1, Aurora kinase A (Homo sapiens) (UniProt O14965).
T1 sequence (whole entry): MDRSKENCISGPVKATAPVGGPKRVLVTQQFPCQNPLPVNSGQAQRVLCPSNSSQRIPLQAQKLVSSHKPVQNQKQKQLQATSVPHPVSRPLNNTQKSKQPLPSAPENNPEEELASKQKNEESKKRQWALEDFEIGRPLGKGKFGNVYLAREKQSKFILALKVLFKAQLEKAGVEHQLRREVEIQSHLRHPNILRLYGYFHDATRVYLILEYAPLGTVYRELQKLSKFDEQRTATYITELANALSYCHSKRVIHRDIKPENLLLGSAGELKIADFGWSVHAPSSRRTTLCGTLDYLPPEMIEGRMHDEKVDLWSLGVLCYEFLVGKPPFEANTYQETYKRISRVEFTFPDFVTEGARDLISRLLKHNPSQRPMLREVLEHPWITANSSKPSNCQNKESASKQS
The data set can be described thus: Inhibition of aurora A kinase at 100 uM. An outline of the steps: (§1)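 Aurora-A kinase activity measured by Flashplate or Filterplate assay at 20 µM ATP. Samples run in triplicate and mean reported; some IC50 values are the mean of independent determinations.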

The target of data set [2] is T1, Aurora kinase A (Homo sapiens). The data set can be described thus: Inhibition of aurora A kinase at 10 uM. An outline of the steps:
as §1

The target in another data set is T2, Aurora kinase A (Homo sapiens, UniProt O14965).
T2 sequence (O14965 whole entry): T1 sequence (whole entry)
Put plainly: Inhibition of aurora A kinase. An outline of the steps: as §1

A further data set has as its target Cytochrome P450 2C19 (Homo sapiens, UniProt P33261). Put plainly: Inhibition of human CYP2C19 after 10 mins. In kind it is ADME. The method, boiled down: (§2)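 Inhibition of CYP isozymes assayed in pooled human liver microsomes from 50 individuals. Microsomal protein 0.5 mg/ml, 10 min incubation. Mephenytoin served as the CYP2C19 substrate. Metabolites were detected by LC–MS–MS with positive electrospray ionisation.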

For the next data set, the target named is Cytochrome P450 2C9 (Homo sapiens, UniProt P11712). The data set can be described thus: Inhibition of human CYP2C9 after 10 mins. In kind it is ADME. The method, boiled down:
as §2

The next data set deals with HeLa. The data set can be described thus: Antiproliferative activity against HeLa cells. In kind it is functional. Conditions: Homo sapiens.
The next data set has as its target Aurora kinase B (Homo sapiens, UniProt Q96GD4). Put plainly: Inhibition of recombinant aurora B kinase. The method, boiled down: (§3)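 Purified recombinant Aurora kinase; IC50 determined by either a Flashplate or a Filterplate assay, with ATP in the assay at 20.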
A further data set deals with Cytochrome P450 2D6 (Homo sapiens, UniProt P10635). Put plainly: Inhibition of human CYP2D6 after 10 mins. In kind it is ADME. The method, boiled down:
as §2

The target in the next data set is T3, Cytochrome P450 1A2 (Homo sapiens, UniProt P05177).
T3 sequence (P05177 whole entry): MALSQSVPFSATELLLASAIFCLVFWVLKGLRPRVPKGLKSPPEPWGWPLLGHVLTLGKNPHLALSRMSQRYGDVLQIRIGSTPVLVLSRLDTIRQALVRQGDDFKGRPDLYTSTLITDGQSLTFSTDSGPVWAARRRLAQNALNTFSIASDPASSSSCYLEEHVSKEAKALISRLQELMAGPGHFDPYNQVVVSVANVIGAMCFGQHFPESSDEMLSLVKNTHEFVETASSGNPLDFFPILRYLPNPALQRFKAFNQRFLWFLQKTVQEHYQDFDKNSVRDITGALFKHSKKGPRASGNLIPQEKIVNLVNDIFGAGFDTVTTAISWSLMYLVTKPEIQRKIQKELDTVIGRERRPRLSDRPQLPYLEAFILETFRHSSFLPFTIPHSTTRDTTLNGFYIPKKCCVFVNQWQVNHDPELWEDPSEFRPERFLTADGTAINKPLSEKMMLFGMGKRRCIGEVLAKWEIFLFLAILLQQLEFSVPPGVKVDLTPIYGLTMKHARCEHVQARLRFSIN
Put plainly: Inhibition of human CYP1A2 after 10 mins. In kind it is ADME. An outline of the steps: as §2

For another data set, the target named is T4, Aurora kinase C (Homo sapiens, UniProt Q9UQB9).
T4 sequence (Q9UQB9 whole entry): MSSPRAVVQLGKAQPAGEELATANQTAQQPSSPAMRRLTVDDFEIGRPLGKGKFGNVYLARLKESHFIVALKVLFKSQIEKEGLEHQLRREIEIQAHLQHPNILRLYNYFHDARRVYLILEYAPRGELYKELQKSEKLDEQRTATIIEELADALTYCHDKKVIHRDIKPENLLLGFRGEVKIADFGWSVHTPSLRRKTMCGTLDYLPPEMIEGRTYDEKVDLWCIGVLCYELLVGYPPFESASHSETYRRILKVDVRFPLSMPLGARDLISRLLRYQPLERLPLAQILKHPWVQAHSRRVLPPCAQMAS
Put plainly: Inhibition of recombinant aurora C kinase. An outline of the steps:
as §3

Another data set has as its system HCT-116. Put plainly: Antiproliferative activity against HCT116 cells. In kind it is functional. Conditions: Homo sapiens.
The nature of data set [3]: Metabolic stability in mouse liver microsomes after 30 mins. In kind it is ADME, Microsome. Conditions: read-out: Stability. The method, boiled down: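 Compound incubated 30 min with mouse liver microsomes. Percent of parent compound remaining was reported.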
In general terms: Liver microsomes are vesicles of endoplasmic reticulum, rich in cytochrome P450 enzymes.

In another data set the target is T5, Cytochrome P450 2A6 (Homo sapiens, UniProt P11509).
T5 sequence (P11509 whole entry): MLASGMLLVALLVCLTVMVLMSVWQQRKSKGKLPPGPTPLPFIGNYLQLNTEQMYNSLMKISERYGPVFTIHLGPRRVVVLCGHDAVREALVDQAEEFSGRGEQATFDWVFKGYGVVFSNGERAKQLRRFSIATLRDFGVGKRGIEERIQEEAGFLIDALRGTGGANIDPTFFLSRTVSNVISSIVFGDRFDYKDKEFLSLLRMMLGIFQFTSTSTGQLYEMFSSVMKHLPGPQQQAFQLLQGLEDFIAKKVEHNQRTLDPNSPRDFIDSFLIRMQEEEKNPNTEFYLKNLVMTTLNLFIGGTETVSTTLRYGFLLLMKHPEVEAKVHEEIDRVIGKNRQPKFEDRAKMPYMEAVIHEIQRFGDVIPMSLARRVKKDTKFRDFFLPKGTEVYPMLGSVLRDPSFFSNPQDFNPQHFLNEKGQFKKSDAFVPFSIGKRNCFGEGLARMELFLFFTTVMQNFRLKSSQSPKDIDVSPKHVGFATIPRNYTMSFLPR
The data set can be described thus: Inhibition of human CYP2A6 after 10 mins. The data set is classed as ADME. An outline of the steps: as §2

Chain of Cytochrome P450 2C19 (P33261 whole entry): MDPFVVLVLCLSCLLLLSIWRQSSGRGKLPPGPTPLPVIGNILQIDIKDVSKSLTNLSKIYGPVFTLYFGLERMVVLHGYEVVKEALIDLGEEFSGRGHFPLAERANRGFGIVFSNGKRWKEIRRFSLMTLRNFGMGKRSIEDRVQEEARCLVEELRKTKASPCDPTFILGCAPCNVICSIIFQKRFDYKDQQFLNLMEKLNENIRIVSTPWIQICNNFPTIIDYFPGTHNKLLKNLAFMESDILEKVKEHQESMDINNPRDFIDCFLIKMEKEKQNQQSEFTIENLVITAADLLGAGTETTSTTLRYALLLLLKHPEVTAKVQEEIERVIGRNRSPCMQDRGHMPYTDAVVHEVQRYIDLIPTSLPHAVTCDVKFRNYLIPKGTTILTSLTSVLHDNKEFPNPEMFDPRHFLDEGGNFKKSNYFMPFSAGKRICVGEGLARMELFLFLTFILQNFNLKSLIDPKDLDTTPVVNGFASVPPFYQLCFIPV
Chain of Cytochrome P450 2D6 (P10635 whole entry): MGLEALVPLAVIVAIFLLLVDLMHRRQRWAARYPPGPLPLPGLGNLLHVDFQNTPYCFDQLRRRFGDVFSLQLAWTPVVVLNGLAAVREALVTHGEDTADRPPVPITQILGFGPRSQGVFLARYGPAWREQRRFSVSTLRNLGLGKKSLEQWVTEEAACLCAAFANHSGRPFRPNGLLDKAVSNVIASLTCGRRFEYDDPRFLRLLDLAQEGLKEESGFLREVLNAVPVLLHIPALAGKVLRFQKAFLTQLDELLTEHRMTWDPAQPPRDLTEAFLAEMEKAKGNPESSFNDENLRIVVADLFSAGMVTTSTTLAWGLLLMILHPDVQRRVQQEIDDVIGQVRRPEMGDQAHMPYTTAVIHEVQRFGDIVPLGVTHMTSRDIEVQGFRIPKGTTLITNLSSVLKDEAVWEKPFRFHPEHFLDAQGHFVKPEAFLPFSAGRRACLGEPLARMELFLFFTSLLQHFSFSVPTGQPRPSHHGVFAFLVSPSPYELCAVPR
Chain of Cytochrome P450 2C9 (P11712 whole entry): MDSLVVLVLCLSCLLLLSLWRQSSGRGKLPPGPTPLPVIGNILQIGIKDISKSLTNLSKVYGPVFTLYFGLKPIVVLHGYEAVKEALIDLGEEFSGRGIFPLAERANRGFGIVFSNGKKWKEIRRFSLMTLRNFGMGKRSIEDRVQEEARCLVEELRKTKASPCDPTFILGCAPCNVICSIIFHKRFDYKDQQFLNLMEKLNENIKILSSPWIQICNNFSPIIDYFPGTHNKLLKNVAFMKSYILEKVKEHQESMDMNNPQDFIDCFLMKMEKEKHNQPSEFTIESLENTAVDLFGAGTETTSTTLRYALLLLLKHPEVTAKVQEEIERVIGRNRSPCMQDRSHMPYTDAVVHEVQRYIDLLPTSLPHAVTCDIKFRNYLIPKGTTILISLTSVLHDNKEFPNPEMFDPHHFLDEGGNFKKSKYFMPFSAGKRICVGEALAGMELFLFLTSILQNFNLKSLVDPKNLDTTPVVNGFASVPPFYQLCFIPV
Chain of Aurora kinase B (Q96GD4 whole entry): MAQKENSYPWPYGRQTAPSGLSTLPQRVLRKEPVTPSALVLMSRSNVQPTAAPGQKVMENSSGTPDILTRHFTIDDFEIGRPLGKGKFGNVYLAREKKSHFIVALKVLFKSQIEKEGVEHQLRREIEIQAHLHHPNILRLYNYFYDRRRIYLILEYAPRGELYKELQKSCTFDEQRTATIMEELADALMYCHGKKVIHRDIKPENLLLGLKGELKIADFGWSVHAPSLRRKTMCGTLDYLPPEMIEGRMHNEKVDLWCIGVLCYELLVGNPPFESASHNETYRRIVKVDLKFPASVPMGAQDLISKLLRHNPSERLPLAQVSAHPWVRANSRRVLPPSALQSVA

Molecule `CCn1c(-c2ccc(N(C)C)cc2)nc2cccnc21` displayed an inhibition in [1] of 26%.
`CN(C)c1ccccc1-c1nc2cccnc2[nH]1`: the inhibition in data set [2] was found to be 20%.
With `COc1cc2ncnc(N3CCN(CC(=O)Nc4nccs4)CC3)c2cc1OC`, the IC50 on Aurora kinase A turned out to be 5.9 µM.
For the molecule `Cc1ccnc2nc(-c3ccc(N(C)C)cc3)[nH]c12`, on Aurora kinase A, it took 7 µM to reach half-maximal inhibition (IC50).
Same read-out and setting: with `COc1cc2ncnc(N3CCN(C(C)c4ccccc4)CC3)c2cc1OC` (stereo not given) the figure was 25 µM; with `COc1ccccc1-c1nc2ccc[nH]c-2n1`, 29 µM; with `COc1ccc(-c2cnc3nc(-c4ccc(N(C)C)cc4)[nH]c3c2)cc1`, 20 µM.
The same measure, in the same setting: then `COc1cc2ncnc(N3CCN(CC(=O)N(C)c4ccccc4)CC3)c2cc1OC`, with 16.5 µM.
As to `CN(C)c1ccc(-c2nc3ccccc3[nH]2)cc1`, the inhibition in data set [1] was determined as 8%.
Molecule `CN(C)c1ccc(-c2nc3c(Cl)ccnc3[nH]2)cc1` yielded an IC50 on Aurora kinase A of 2.4 µM.
Same read-out and setting: with `CC(=O)c1cccc(-c2cnc3[nH]c(-c4ccc(N(C)C)cc4)nc3c2)c1` the figure was 9 µM.
In data set [1], `CN(C)c1ccc(-c2nc3cc(-c4ccc5c(c4)OCO5)cnc3[nH]2)cc1` gave an inhibition of 33%.
Consider `CN(C)c1ccc(-c2nc3ncc(Cl)c(Cl)c3[nH]2)cc1`, for which the IC50 at Aurora kinase A was found to be 0.25 µM.
Consider `COc1cc2ncnc(N3CCN(c4ncccn4)CC3)c2cc1OC`, for which, in [1], the outcome was inactive.
`CN(C)c1ccc(-c2nc3cc(Cl)cnc3[nH]2)cc1` came in with an IC50 against Aurora kinase A of 0.57 µM.
In turn, `CN(C)c1ccc(-c2nc3cc(-c4cccnc4)cnc3[nH]2)cc1` showed an inhibition in [2] of 28%.
At Aurora kinase A, `CN(C)c1ccc(-c2nc3c(N4CCN(CC(=O)Nc5nccs5)CC4)ccnc3[nH]2)cc1` displayed an IC50 of 0.87 µM.
`CN(C)c1ccc(-c2nc3ncc(-c4cccc(O)c4)cc3[nH]2)cc1` registered an IC50 on Aurora kinase A of 18 µM.
`c1cnc2nc(-c3ccc(N4CCCC4)cc3)[nH]c2c1` registered an IC50 on Aurora kinase A of 4.6 µM.
On to `COc1cc2ncnc(N3CCN(CCn4ccnc4)CC3)c2cc1OC`, for which the result in [1] was inactive.
For the molecule `COc1cc2ncnc(N3CCN(Cc4cccc5ccccc45)CC3)c2cc1OC`, half-maximal inhibition against Aurora kinase A (IC50) was put at 9.6 µM.
Take `COc1cc2ncnc(N3CCN(c4cnccn4)CC3)c2cc1OC`: the outcome in data set [1] was inactive.
In the case of `CN(C)c1ccc(-c2nc3cc(-c4cccc(O)c4)cnc3[nH]2)cc1`, the inhibition in data set [2] is 31%.
On to `COc1cc2ncnc(N3CCN(Cc4ccc(F)cc4)CC3)c2cc1OC`, for which, on Aurora kinase A, 40 µM corresponded to half-maximal inhibition (IC50).
The same measure, in the same setting: with `COc1cc2ncnc(N3CCN(CCOc4ccccc4)CC3)c2cc1OC` the figure was 35 µM; with `Cc1cnc2[nH]c(-c3ccc(N(C)C)cc3)nc2c1`, 6.9 µM.
For the molecule `N#Cc1ccc(-c2nc3cccnc3[nH]2)cc1`, the inhibition in [2] is 38%.
Molecule `c1cnc2nc(-c3ccc(C4CCCCN4)cc3)[nH]c2c1` (stereo not given) came in with an IC50 at Aurora kinase A of 4.4 µM.
On the same count and under the same terms, then `COc1cccc(-c2nc3ncccc3[nH]2)c1`, with 16 µM; and `CN(C)c1cccc(-c2nc3cccnc3[nH]2)c1`, with 10 µM.
Turning to `CN(C)c1ccc(-c2nc3c(N4CCN(CC(=O)Nc5nccs5)CC4)c(Cl)cnc3[nH]2)cc1`, the IC50 was more than 10 µM against Cytochrome P450 2C19; 10 µM at Cytochrome P450 2C9; 0.198 µM at Aurora kinase B; more than 10 µM at Cytochrome P450 2D6; more than 10 µM on Cytochrome P450 1A2; 0.227 µM at Aurora kinase C. Also, at Cytochrome P450 2A6, the IC50 was more than 10 µM. Moreover, the GI50 in the data set on HeLa came out at 0.2 µM; in the data set on HCT-116 it was 0.35 µM. The remaining at 0.5 h in data set [3] turned out to be 75%.
In turn, `CN(C)c1ccc(-c2nc3cc(-c4cccs4)cnc3[nH]2)cc1` registered an inhibition in [2] of 34%.
Molecule `CN(C)c1ccc(-c2nc3cc(C(F)(F)F)cnc3[nH]2)cc1` gave an IC50 against Aurora kinase A of 0.74 µM.
In the case of `COc1ccc(-c2nc3ncccc3[nH]2)cc1`, the IC50 on Aurora kinase A amounted to 6.6 µM.
Same read-out and setting: then `COc1cc2ncnc(N3CCN(CC(=O)N4CCCC4)CC3)c2cc1OC`, with 98 µM.
On to `COc1cc2ncnc(N3CCN(CC(=O)OC(C)(C)C)CC3)c2cc1OC`, for which, in data set [1], the outcome was inactive.
With `CN(C)c1ccc(-c2nc3cccnc3[nH]2)cc1`, the IC50 against Aurora kinase A was found to be 4.3 µM.
Molecule `CN(C)c1ccc(-c2nc3cc[nH]cc-3n2)cc1` returned an IC50 on Aurora kinase A of 12.5 µM. In [2], this molecule showed an inhibition of 35%.
On to `CN(C)c1ccc(-c2nc3ncc(Br)cc3[nH]2)cc1`, for which 0.49 µM corresponded to half-maximal inhibition against Aurora kinase A (IC50).
The same measure, in the same setting: then `COc1cc2ncnc(N3CCN(CCc4ccccc4)CC3)c2cc1OC`, with 76 µM.

Values taken from ChEMBL document CHEMBL1137627, “Hit generation and exploration: imidazo[4,5-b]pyridine derivatives as inhibitors of Aurora kinases” (Bioorg Med Chem Lett, 2007).
